Experimental data published in article PMC5901702 (Journal of biomolecular screening, 2012).

Experiments:
[1] = target: T1, Ste23p (Saccharomyces cerevisiae, UniProt Q06010); experiment: Target specificity: Ste23p activity with a-factor–based peptide; assay type: biochemical, yeast; settings: 100 µM compound; 30 °C; relative to DMSO control = 100%
T1 sequence (Q06010 1-1027): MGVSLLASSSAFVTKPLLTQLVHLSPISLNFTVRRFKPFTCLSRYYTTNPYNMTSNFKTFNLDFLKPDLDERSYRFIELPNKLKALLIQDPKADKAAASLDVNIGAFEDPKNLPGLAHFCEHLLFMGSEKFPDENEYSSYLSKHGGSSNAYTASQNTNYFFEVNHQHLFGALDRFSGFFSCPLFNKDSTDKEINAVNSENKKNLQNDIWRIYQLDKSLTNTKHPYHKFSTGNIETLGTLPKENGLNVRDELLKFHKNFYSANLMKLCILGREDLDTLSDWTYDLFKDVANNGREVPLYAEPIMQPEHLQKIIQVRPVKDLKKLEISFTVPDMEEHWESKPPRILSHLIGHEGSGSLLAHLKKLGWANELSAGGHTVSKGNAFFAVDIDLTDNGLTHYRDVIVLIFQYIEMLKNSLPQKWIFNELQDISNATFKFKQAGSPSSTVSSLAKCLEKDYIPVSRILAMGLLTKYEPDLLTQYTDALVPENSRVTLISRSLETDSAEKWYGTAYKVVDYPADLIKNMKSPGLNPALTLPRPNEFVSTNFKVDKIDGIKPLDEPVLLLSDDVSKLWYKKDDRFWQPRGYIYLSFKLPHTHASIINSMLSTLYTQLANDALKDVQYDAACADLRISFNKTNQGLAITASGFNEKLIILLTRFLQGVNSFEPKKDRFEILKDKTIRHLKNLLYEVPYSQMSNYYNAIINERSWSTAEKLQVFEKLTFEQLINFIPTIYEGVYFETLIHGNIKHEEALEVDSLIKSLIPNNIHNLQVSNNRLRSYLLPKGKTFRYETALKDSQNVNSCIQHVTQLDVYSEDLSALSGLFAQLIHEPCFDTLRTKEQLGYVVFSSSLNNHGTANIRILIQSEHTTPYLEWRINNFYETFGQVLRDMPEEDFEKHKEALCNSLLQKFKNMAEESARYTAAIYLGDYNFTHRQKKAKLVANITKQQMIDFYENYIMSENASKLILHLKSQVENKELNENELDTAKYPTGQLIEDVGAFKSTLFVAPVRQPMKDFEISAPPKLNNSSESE
In short: (§1)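 Single-dose specificity assay with a-factor–based fluorogenic peptide (50 µM) in 0.1 M KPi pH 7.6. Ste23p was used at 10 µg/mL and 30 °C; trypsin and pronase E at 0.5 µg/mL each under the 37 °C HTS conditions. Enzymes were preincubated 10 min with 100 µM compound. Triplicate rates were normalized by trypsin/pronase full digestion and given relative to DMSO control (100%).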

[2] = target: T2, rat IDE (Rattus norvegicus, UniProt P35559); assay type: biochemical; settings: 100 µM compound; a-factor–based substrate 50 µM; 0.1 M KPi pH 7.6; relative to DMSO-treated control = 100%
T2 sequence (P35559 1-1019): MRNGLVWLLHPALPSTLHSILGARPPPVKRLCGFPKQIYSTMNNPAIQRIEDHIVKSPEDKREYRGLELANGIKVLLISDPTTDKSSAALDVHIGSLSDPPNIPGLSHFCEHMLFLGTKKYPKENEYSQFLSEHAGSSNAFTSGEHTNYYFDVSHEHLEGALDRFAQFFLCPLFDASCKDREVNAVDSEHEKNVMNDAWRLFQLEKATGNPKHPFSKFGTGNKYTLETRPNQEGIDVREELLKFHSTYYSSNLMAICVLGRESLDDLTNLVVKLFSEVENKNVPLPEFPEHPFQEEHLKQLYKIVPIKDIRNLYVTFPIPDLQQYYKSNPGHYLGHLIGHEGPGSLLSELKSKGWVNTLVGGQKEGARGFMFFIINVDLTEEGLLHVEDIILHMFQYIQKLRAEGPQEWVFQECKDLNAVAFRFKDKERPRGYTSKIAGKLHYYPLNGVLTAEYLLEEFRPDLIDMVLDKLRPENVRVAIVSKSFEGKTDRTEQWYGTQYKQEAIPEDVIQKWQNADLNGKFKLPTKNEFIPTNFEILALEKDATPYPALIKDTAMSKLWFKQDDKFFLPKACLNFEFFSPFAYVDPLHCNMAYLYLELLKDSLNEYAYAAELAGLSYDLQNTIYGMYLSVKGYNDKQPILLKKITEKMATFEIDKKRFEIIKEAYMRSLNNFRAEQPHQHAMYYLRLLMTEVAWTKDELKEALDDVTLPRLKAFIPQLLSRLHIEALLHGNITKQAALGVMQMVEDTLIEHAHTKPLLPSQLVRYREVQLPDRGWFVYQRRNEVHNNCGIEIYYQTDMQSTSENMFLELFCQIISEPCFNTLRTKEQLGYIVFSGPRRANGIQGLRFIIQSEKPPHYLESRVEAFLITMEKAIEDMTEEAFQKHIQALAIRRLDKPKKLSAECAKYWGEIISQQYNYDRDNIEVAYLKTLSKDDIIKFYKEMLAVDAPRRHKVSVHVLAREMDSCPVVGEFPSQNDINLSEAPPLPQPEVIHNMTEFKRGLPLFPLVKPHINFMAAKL
In short: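 Then mixed 1:1 with substrate. Fluorescence was followed for 60 min, and rates were taken from the 15–30 min window. Activity was normalized by the trypsin/pronase approach.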

[3] = target: T2, rat IDE; experiment: Dose-response of rat IDE activation; assay type: biochemical; settings: for dose-response profile: rat IDE activation, a-factor–based substrate
In short: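 Rat IDE (10 µg/mL) in 0.1 M KPi pH 7.6 was preincubated 10 min at 37 °C with activator (up to 1 mM), then mixed 1:1 with a-factor–based fluorogenic substrate (50 µM final). Fluorescence (320 ex) was read over 60 min and rate taken from the 15–30 min window. Baseline was subtracted and rates normalized to trypsin/pronase E full digestion. AC50 came from best-fit curves, or [Max]50 where the curve was not sigmoidal.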

[4] = target: T2, rat IDE; experiment: Kinetic analysis of rat IDE in presence of activator; assay type: biochemical; settings: compound 100 µM; 0.1 M KPi pH 7.6; DMSO control 154.8 ± 12.26
[5] = target: T3, bovine trypsin (Bos taurus, UniProt P00760); experiment: Target specificity: trypsin activity with a-factor–based peptide; assay type: biochemical; settings: 100 µM compound; relative to DMSO control = 100%
T3 sequence (P00760 24-246): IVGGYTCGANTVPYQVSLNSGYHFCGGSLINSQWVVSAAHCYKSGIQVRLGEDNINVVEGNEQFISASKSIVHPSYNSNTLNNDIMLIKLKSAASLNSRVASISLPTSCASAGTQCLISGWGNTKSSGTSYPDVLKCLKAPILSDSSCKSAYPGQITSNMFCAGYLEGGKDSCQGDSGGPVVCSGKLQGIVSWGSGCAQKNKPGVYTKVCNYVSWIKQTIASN
In short: as §1

O=S(=O)(O)CCCc1cccc2ccccc12 [Compound 1]
% Activity Ste23p [1]: 112.0 ± 5.4% | % Activity IDE [2]: 195.4 ± 12.2% | Saturation of activation ([3]; highest concentration tested 1 mM): not achieved | dose-response profile [3]: classic sigmoidal dose-responses | Vmax [4]: 194.1 ± 5.85 nmol/min/mg | % Activity Trypsin [5]: 94.2 ± 0.3%

O=C(O)c1ccc(Oc2nc3ccccc3s2)cc1 [Compound 7]
% Activity Ste23p [1]: 102.1 ± 1.7% | % Activity IDE [2]: 186.6 ± 7.4% | dose-response profile [3]: classic sigmoidal dose-responses | Vmax [4]: 194.1 ± 13.81 nmol/min/mg | % Activity Trypsin [5]: 111.0 ± 1.2%

O=[N+]([O-])/C=C/c1cc2ccccc2[nH]1 [Compound 8]
% Activity Ste23p [1]: 80.1 ± 6.0% | % Activity IDE [2]: 195.0 ± 14.0% | dose-response profile [3]: inverted bell-shaped activation curve | Vmax [4]: 185.0 ± 9.73 nmol/min/mg | % Activity Trypsin [5]: 101.8 ± 1.8%

O=S(=O)(O)c1cc(O)c2c(O)c(N=Nc3cccc4ccccc34)c(S(=O)(=O)O)cc2c1 [Compound 3]
% Activity Ste23p [1]: 90.4 ± 0.6% | % Activity IDE [2]: 356.0 ± 16.0% | dose-response profile [3]: inverted bell-shaped activation curve | % Activity Trypsin [5]: 99.3 ± 2.2%

Nc1nc(SCc2ccccc2Cl)cc(C(=O)O)n1 [Compound 5]
% Activity Ste23p [1]: 103.4 ± 1.6% | % Activity IDE [2]: 263.5 ± 1.0% | dose-response profile [3]: inverted bell-shaped activation curve | Vmax [4]: 127.8 ± 10.41 nmol/min/mg | % Activity Trypsin [5]: 94.3 ± 5.4%

O=C(CCN1CC2CCC(CC2)C1)c1cccs1 [Compound 6]
% Activity Ste23p [1]: 82 ± 0.3% | % Activity IDE [2]: 230.7 ± 13.5% | dose-response profile [3]: classic sigmoidal dose-responses | Vmax [4]: 176.3 ± 7.35 nmol/min/mg | % Activity Trypsin [5]: 111.5 ± 2.8%

Cn1ncc2c(NCCc3ccccc3)nc(Cl)nc21 [Compound 2]
% Activity Ste23p [1]: 117.2 ± 2.8% | % Activity IDE [2]: 170.3 ± 16.0% | dose-response profile [3]: classic sigmoidal dose-responses | Vmax [4]: 164.2 ± 6.4 nmol/min/mg | % Activity Trypsin [5]: 115.1 ± 3.9%
